Values belong to the molecule of their own block, whether it stands above or below them. Calls of active or inactive are those of the source. No cut-off for these calls is given here.
Assays:
[1] = Cmax in Wistar rat at 10 mg/kg, po; assay type: ADME, organism-based; parameters: dose 10 mg/kg, route oral; details: in vivo
In short: (§1)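 Four adult male Wistar rats per group given 10 mg/kg orally in labrasol/water (1:1), cassette dosing. Rats were jugular-cannulated under ketamine/xylazine and sampled freely moving at 1, 2, 3, 4, 6, 8, 10 and 24 h. Plasma stored at -20 °C and quantified by HPLC-MS/MS (ESI triple quadrupole).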

[2] = Terminal half life in Wistar rat at 10 mg/kg, po; assay type: ADME, organism-based; parameters: dose 10 mg/kg, route oral; details: in vivo; in short: as §1
[3] = AUC (0 to infinity) in Wistar rat at 10 mg/kg, po; assay type: ADME, organism-based; parameters: dose 10 mg/kg, route oral, time infinity; details: plasma; in short: as §1
[4] = Stimulation of human […] cell proliferation at 100 nM after 8 days by MTT assay relative to 17-beta estradiol; assay type: functional
[5] = molecular target: T1, 17-beta-hydroxysteroid dehydrogenase type 1 (Homo sapiens, UniProt P14061); assay: Inhibition of human placental 17beta-HSD1 assessed as conversion of [3H]estrone to [3H]17beta-estradiol
T1 sequence (P14061 whole entry): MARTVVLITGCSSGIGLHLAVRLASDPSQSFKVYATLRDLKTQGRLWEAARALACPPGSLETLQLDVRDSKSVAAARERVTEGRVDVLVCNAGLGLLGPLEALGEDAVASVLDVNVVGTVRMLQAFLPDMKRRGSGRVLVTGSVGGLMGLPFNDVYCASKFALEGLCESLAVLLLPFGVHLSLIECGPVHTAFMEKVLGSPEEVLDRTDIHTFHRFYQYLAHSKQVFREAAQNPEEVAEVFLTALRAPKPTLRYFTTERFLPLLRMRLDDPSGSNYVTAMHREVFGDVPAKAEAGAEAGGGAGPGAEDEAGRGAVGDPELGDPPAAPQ

[6] = AUC (0 to tlast) in Wistar rat at 10 mg/kg, po; assay type: ADME, organism-based; parameters: dose 10 mg/kg, route oral; details: plasma; in short: as §1
[7] = tested on: Rattus norvegicus; assay: Clast in Wistar rat at 10 mg/kg, po; assay type: ADME, organism-based; parameters: dose 10 mg/kg, route oral; details: in vivo; in short: as §1
[8] = Tmax in Wistar rat at 10 mg/kg, po; assay type: ADME, organism-based; parameters: dose 10 mg/kg, route oral; details: in vivo; in short: as §1
[9] = tested on: Rattus norvegicus; assay: Tlast in Wistar rat at 10 mg/kg, po; assay type: ADME, organism-based; parameters: dose 10 mg/kg, route oral; details: in vivo; in short: as §1
[10] = molecular target: T2, 17-beta-hydroxysteroid dehydrogenase type 1 (Homo sapiens) (UniProt P14061); assay: Inhibition of human placental 17beta-HSD1 assessed as conversion of [3H]estrone to [3H]17beta-estradiol at 1 uM
T2 sequence (whole entry): T1 sequence (P14061 whole entry)
In short: (§2)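 Cytosolic enzyme from human placenta, purified by ammonium sulfate precipitation, with NADH 500 µM. Incubated at 37 °C in 50 mM phosphate buffer with 20% glycerol and 1 mM EDTA, 1% DMSO final. Started with [3H]E1 (500 nM final) and stopped with HgCl2 after 10 min. Ether extraction, then HPLC with radioflow detection of E1/E2. Result is % inhibition = 100 − % conversion, from ≥3 independent experiments.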

[11] = tested on: T47C; assay: Stimulation of human […] cell proliferation at 0.1 nM after 8 days by MTT assay; assay type: functional, cell-based
[12] = molecular target: T2, 17-beta-hydroxysteroid dehydrogenase type 1 (Homo sapiens); assay: Inhibition of human placental 17beta-HSD1 assessed as conversion of [3H]estrone to [3H]17beta-estradiol at 100 nM; in short: as §2
[13] = molecular target: T3, 17-beta-hydroxysteroid dehydrogenase type 2 (Homo sapiens, UniProt P37059); assay: Inhibition of human placental 17beta-HSD2 assessed as conversion of [3H]17beta-estradiol to [3H]estrone
T3 sequence (P37059 whole entry): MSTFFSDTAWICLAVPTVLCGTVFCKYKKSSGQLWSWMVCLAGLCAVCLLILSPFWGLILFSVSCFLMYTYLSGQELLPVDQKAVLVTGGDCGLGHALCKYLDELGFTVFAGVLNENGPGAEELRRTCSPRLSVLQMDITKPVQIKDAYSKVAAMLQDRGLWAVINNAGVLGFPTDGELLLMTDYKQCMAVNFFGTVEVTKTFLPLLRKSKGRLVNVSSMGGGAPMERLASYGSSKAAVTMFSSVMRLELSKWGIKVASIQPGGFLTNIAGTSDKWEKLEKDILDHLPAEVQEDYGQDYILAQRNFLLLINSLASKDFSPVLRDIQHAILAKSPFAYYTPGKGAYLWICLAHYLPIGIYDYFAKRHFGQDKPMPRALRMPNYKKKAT
In short: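 Human placental microsomal fraction incubated with NAD+ (1500 µM), test compound and unlabeled plus [3H]E2 (final 500 nM) for 20 min at 37 °C. The reaction was stopped with HgCl2 and extracted with ether. E1 and E2 were separated by HPLC with radioflow detection. Percent conversion was used to derive inhibition. Values are the mean of three determinations; IC50 was measured for selected compounds.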

[14] = molecular target: T4, 17-beta-hydroxysteroid dehydrogenase type 2 (Homo sapiens) (UniProt P37059); assay: Inhibition of human recombinant expressed in Sf9 cells 17beta-HSD2 assessed as conversion of [3H]17beta-estradiol to [3H]estrone at 1 uM
T4 sequence (whole entry): T3 sequence (P37059 whole entry)
In short: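 Microsomes from Sf9 cells infected with baculovirus. Incubated with 30 nM [3H]E2 and 1 mM NAD+ in 20 mM KH2PO4, pH 7.4, for 30 min at room temperature, with 1% DMSO. Stopped with 10% trichloroacetic acid. E1/E2 radioactivity used for conversion; inhibition = 100 − % conversion, from two independent experiments.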

SMILES: Cc1ccc(S(=O)(=O)c2c(O)ccc3cc(-c4cccc(O)c4)ccc23)cc1
inhibition [10]: 75%

SMILES: C[C@]12CC[C@@H]3c4ccc(O)cc4CC[C@H]3[C@@H]1CC[C@@H]2O
Activity [11]: Active

SMILES: O=S(=O)(c1ccccc1)c1c(O)ccc2cc(-c3cccc(O)c3)ccc12
inhibition [10]: 33%

SMILES: O=C(Nc1ccccn1)c1c(O)ccc2cc(-c3cccc(O)c3)ccc12
Activity [12]: inactive
Activity [10]: inactive

SMILES: O=C(Nc1ncccn1)c1c(O)ccc2cc(-c3cccc(O)c3)ccc12
Activity [12]: inactive
Activity [10]: inactive

Continued, in another order:

Cmax [1]: 860 ng/mL
half-life [2]: 6 h
AUC(0-inf) [3]: 12700 ng·h/mL
IC50 [5]: 20 nM
AUC(0-t) [6]: 11700 ng·h/mL
Cz [7]: 115 ng/mL
Tmax [8]: 4 h
tz [9]: 24 h
SMILES: Oc1cccc(-c2ccc3c(-c4ccccc4)c(O)ccc3c2)c1
Activity [4]: 39%

inhibition [12]: inactive
inhibition [10]: 53%
SMILES: N#Cc1cc(-c2cccc(O)c2)cc2ccc(O)cc12

inhibition [12]: 73%
inhibition [10]: 99%
SMILES: N#Cc1cc(O)cc2ccc(-c3cccc(O)c3)cc12

IC50 [5]: 40 nM
IC50 [13]: 639 nM
SMILES: Oc1cccc(-c2ccc3c(Br)c(O)ccc3c2)c1

inhibition [10]: 73%
SMILES: Cc1nnc(NC(=O)c2c(O)ccc3cc(-c4cccc(O)c4)ccc23)s1

inhibition [14]: 36%
SMILES: CNC(=O)CCc1c(O)ccc2cc(-c3cccc(O)c3)ccc12

Cmax [1]: 2230 ng/mL
half-life [2]: 4 h
AUC(0-inf) [3]: 30700 ng·h/mL
AUC(0-t) [6]: 29700 ng·h/mL
Cz [7]: 159 ng/mL
Tmax [8]: 6 h
tz [9]: 24 h
SMILES: Oc1cccc(-c2ccc3cc(O)ccc3c2)c1
Activity [4]: 41%
